# Assay results taken from ChEMBL document CHEMBL4354820, “Optimizing Targeted Inhibitors of P-Glycoprotein Using Computational and Structure-Guided Approaches” (J Med Chem, 2019).
# What was measured:
# [1] = molecular target: T1, ATP-dependent translocase ABCB1 (Homo sapiens, UniProt P08183); test: Inhibition of P-gp overexpressed in human DU145-TxR cells assessed as increase in cellular accumulation of calcein AM at 2 uM preincubated for 6 hrs followed by calcein AM addition by fluorescence imaging analysis; format: cell-based
# T1 sequence (P08183 whole entry): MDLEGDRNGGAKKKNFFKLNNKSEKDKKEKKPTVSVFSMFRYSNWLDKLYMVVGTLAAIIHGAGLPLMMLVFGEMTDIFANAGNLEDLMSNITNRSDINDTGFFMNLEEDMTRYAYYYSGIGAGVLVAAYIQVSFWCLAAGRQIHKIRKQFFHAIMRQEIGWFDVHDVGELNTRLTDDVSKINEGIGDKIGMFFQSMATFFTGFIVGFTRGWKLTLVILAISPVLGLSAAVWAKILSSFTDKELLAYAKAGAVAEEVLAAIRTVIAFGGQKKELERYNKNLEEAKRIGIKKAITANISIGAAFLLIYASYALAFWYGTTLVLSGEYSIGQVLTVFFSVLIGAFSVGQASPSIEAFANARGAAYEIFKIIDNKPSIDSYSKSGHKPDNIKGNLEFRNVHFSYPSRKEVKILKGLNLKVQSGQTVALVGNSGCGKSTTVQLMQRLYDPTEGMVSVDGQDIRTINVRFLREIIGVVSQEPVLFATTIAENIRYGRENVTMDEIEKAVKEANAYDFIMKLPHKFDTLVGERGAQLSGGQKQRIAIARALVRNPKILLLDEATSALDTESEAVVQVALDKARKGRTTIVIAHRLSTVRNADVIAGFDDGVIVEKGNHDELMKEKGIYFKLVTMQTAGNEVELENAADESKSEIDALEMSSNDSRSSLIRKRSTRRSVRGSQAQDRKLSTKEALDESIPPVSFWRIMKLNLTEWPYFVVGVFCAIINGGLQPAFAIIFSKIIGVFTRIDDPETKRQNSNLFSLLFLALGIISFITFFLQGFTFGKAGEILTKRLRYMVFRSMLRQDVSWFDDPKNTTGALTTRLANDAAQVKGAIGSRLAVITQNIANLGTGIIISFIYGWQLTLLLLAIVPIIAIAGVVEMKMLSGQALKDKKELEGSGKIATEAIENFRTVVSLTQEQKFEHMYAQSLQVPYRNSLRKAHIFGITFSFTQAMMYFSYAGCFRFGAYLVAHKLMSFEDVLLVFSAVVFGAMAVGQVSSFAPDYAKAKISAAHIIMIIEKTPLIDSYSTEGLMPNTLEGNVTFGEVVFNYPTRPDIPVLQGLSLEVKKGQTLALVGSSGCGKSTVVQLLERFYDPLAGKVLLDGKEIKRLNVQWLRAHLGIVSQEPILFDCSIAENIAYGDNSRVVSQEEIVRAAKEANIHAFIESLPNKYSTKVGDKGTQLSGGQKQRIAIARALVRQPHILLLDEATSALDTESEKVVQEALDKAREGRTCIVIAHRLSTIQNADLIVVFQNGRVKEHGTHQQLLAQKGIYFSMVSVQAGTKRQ
# Procedure, shortened: (§1)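 Confluent DU145TXR monolayers in phenol red-free RPMI 1640 given 2 μM inhibitor (DMSO vehicle) and 1 μg mL−1 calcein AM, either added together or after a 6 h inhibitor-only preincubation at 37 °C. Calcein fluorescence (ex 485 / em 535 nm) read over 60 min at 20 min intervals. Six replicates, at least two independent experiments.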
# [2] = molecular target: T2, P-glycoprotein (ABCB1, mouse MDR3) ATPase (Mus musculus, UniProt P21447); test: Stimulation of verampil-mediated ATPase hydrolysis in recombinant mouse MDR3 expressed in Pichia pastoris measured after 30 mins in presence of NADH by coupled enzyme assay (reference value: 100 +/- 8 %); design: scale not given: the % may be the effect or the level left; settings: recombinant mouse MDR3 (P-gp) expressed in Pichia pastoris, read-out: Activity
# T2 sequence (P21447 whole entry): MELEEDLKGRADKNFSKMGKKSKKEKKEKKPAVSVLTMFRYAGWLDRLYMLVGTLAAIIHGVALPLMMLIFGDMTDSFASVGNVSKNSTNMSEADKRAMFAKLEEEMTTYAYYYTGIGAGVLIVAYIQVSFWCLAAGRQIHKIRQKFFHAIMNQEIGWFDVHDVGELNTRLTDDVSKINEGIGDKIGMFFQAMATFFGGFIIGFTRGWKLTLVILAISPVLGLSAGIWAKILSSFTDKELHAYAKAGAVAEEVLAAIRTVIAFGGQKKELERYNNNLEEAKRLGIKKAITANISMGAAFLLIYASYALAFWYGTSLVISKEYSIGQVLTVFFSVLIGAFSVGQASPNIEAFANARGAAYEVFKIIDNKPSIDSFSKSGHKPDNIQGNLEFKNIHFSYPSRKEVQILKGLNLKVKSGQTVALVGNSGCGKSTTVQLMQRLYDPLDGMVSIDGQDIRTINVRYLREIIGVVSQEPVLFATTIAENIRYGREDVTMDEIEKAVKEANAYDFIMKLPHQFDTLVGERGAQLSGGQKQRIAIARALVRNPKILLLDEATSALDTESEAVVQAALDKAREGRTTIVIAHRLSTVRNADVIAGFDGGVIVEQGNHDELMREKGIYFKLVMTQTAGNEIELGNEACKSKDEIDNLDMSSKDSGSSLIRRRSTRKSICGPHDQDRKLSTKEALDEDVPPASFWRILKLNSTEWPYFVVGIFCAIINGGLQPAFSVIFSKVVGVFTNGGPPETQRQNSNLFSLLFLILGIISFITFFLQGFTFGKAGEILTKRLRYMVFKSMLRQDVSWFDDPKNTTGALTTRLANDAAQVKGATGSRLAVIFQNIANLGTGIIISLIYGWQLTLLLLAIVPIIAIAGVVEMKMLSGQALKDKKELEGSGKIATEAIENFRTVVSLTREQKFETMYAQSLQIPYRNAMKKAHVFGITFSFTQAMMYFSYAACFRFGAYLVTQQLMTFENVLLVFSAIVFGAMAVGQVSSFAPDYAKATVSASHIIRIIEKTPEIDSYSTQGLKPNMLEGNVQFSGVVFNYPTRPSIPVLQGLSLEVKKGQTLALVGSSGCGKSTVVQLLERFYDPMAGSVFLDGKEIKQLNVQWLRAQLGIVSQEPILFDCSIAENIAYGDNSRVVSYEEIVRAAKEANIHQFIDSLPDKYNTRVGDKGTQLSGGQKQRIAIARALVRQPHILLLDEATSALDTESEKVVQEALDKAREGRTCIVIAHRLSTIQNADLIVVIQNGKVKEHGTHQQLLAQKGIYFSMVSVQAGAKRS
# [3] = molecular target: T3, P-glycoprotein (ABCB1, MDR1) ATPase (Homo sapiens, UniProt P08183); test: Inhibition of verampil-stimulated ATPase hydrolysis in recombinant human MDR1 expressed in Pichia pastoris measured after 30 mins in presence of NADH by coupled enzyme assay (reference value: 100 +/- 6 %); design: scale not given: the % may be the effect or the level left; settings: recombinant human MDR1 (P-gp) expressed in Pichia pastoris
# T3 sequence (P08183 whole entry): as the sequence (P08183 whole entry) above
# [4] = molecular target: T3, P-glycoprotein (ABCB1, MDR1) ATPase; test: Basal ATPase hydrolysis in recombinant human MDR1 expressed in Pichia pastoris measured after 30 mins in presence of NADH by coupled enzyme assay (reference value: 100 +/- 5 %); design: scale not given: the % may be the effect or the level left; settings: recombinant human MDR1 (P-gp) expressed in Pichia pastoris
# [5] = molecular target: T1, ATP-dependent translocase ABCB1; test: Ratio of inhibition of P-gp overexpressed in human DU145-TxR cells assessed as increase in intracellular compound accumulation after 2.5 hrs in presence of tariquidar by LC-MS/MS analysis to Inhibition of P-gp overexpressed in human DU145-TxR cells assessed as decrease in intracellular compound accumulation after 2.5 hrs in absence of tariquidar by LC-MS/MS analysis; format: cell-based
# Procedure, shortened: (§2)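 P-gp-overexpressing DU145TXR cells exposed to test compounds with or without tariquidar. Intracellular compound measured by LC–MS/MS, with daunorubicin as a transported-substrate control. Ratio is accumulation with tariquidar divided by accumulation without.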
# [6] = test system: P-glycoprotein 1 Abcb1a (Mus musculus); test: Inhibition of 2',3'-(2,2,5,5,-tetramethyl-3-pyrroline-l-oxyl-3-carboxylic acid ester)ATP interaction with mouse MDR3 P-gp expressed in Escherichia coli BL21 (DE3) assessed as reduction in ATP binding from 2 to 1 of nucleotide to mol of protein by ESR analysis (reference value: 1.8 +/- 0.1)
# [7] = molecular target: T1, ATP-dependent translocase ABCB1; test: Reversal of P-gp mediated multidrug resistance in human DU145-TxR cells overexpressing P-gp assessed as potentiation of paclitaxel-induced cytotoxicity by measuring fold reduction paclitaxel IC50 at 7 uM after 48 hrs by MTT assay relative to paclitaxel alone; format: cell-based
# Procedure, shortened: (§3)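 DU145TXR cells seeded at 3000 per well, 24 h later treated 48 h with paclitaxel alone or with 3, 5, 7 or 10 μM inhibitor in complete medium (DMSO vehicle). MTT 4 h, formazan dissolved in DMSO, A570 read, background subtracted, viability relative to DMSO. IC50 by four-parameter nonlinear fit; eight replicates, at least two experiments. Fold values compare paclitaxel alone or with parent inhibitor.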
# [8] = molecular target: T2, P-glycoprotein (ABCB1, mouse MDR3) ATPase; test: Basal ATPase hydrolysis in recombinant mouse MDR3 expressed in Pichia pastoris measured after 30 mins in presence of NADH by coupled enzyme assay (reference value: 100 +/- 7 %); design: scale not given: the % may be the effect or the level left; settings: recombinant mouse MDR3 (P-gp) expressed in Pichia pastoris
# [9] = molecular target: T1, ATP-dependent translocase ABCB1; test: Reversal of P-gp mediated multidrug resistance in human DU145-TxR cells overexpressing P-gp assessed as potentiation of paclitaxel-induced cytotoxicity by measuring fold reduction paclitaxel IC50 at 7 uM after 48 hrs by MTT assay relative to parent compound; format: cell-based; procedure, shortened: as §3
# [10] = molecular target: T1, ATP-dependent translocase ABCB1; test: Inhibition of P-gp overexpressed in human DU145-TxR cells assessed as increase in cellular accumulation of calcein AM at 2 uM pretreated followed by calcein AM addition by fluorescence imaging analysis; format: cell-based; procedure, shortened: as §1
# [11] = molecular target: T1, ATP-dependent translocase ABCB1; test: Reversal of P-gp mediated multidrug resistance in human DU145-TxR cells overexpressing P-gp assessed as potentiation of paclitaxel-induced cytotoxicity by measuring fold reduction paclitaxel IC50 at 10 uM after 48 hrs by MTT assay relative to paclitaxel alone; format: cell-based; procedure, shortened: as §3
# [12] = molecular target: T1, ATP-dependent translocase ABCB1; test: Reversal of P-gp mediated multidrug resistance in human DU145-TxR cells overexpressing P-gp assessed as potentiation of paclitaxel-induced cytotoxicity by measuring fold reduction paclitaxel IC50 at 3 uM after 48 hrs by MTT assay relative to parent compound; format: cell-based; procedure, shortened: as §3
# [13] = molecular target: T1, ATP-dependent translocase ABCB1; test: Reversal of P-gp mediated multidrug resistance in human DU145-TxR cells overexpressing P-gp assessed as potentiation of paclitaxel-induced cytotoxicity by measuring fold reduction paclitaxel IC50 at 3 uM after 48 hrs by MTT assay relative to paclitaxel alone; format: cell-based; procedure, shortened: as §3
# [14] = molecular target: P-glycoprotein 1 Abcb1a (Mus musculus); test: Inhibition of spin-labelled adenine nucleotide interaction with mouse MDR3 P-gp expressed in Escherichia coli BL21 (DE3) assessed as apparent dissociation constant by ESR analysis (reference value: 36.5 +/- 3.6 uM)
# [15] = molecular target: T1, ATP-dependent translocase ABCB1; test: Reversal of P-gp mediated multidrug resistance in human DU145-TxR cells overexpressing P-gp assessed as potentiation of paclitaxel-induced cytotoxicity by measuring fold reduction paclitaxel IC50 at 10 uM after 48 hrs by MTT assay relative to parent compound; format: cell-based; procedure, shortened: as §3
# [16] = molecular target: T1, ATP-dependent translocase ABCB1; test: Reversal of P-gp mediated multidrug resistance in human DU145-TxR cells overexpressing P-gp assessed as potentiation of paclitaxel-induced cytotoxicity by measuring fold reduction paclitaxel IC50 at 5 uM after 48 hrs by MTT assay relative to parent compound; format: cell-based; procedure, shortened: as §3
# [17] = molecular target: T1, ATP-dependent translocase ABCB1; test: Reversal of P-gp mediated multidrug resistance in human DU145-TxR cells overexpressing P-gp assessed as potentiation of paclitaxel-induced cytotoxicity by measuring fold reduction paclitaxel IC50 at 5 uM after 48 hrs by MTT assay relative to paclitaxel alone; format: cell-based; procedure, shortened: as §3
# [18] = molecular target: T1, ATP-dependent translocase ABCB1; test: Inhibition of P-gp overexpressed in human DU145-TxR cells assessed as decrease in intracellular compound accumulation after 2.5 hrs in absence of tariquidar by LC-MS/MS analysis; format: cell-based; procedure, shortened: as §2
# [19] = molecular target: T2, P-glycoprotein (ABCB1, mouse MDR3) ATPase; test: Inhibition of verampil-stimulated ATPase hydrolysis in recombinant mouse MDR3 expressed in Pichia pastoris measured after 30 mins in presence of NADH by coupled enzyme assay (reference value: 100 +/- 8 %); design: scale not given: the % may be the effect or the level left; settings: recombinant mouse MDR3 (P-gp) expressed in Pichia pastoris
# [20] = molecular target: T1, ATP-dependent translocase ABCB1; test: Inhibition of P-gp overexpressed in human DU145-TxR cells assessed as increase in intracellular compound accumulation after 2.5 hrs in presence of tariquidar by LC-MS/MS analysis; format: cell-based; procedure, shortened: as §2
# [21] = molecular target: T2, P-glycoprotein (ABCB1, mouse MDR3) ATPase; test: Stimulation of basal ATPase hydrolysis in recombinant mouse MDR3 expressed in Pichia pastoris measured after 30 mins in presence of NADH by coupled enzyme assay (reference value: 100 +/- 7 %); design: scale not given: the % may be the effect or the level left; settings: recombinant mouse MDR3 (P-gp) expressed in Pichia pastoris, read-out: Activity
inhibition (INH) [1],Activity at 0.5 h [2] [%],Activity at 0.5 h [3] [%],Activity at 0.5 h [4] [%],Ratio [5],Activity [6],Activity at 0.5 h [8] [%],inhibition (INH) [10],Kd [14] [µM],inhibition (INH) [18],inhibition (INH) [20],Compound,fold change (FC) [7],fold change (FC) [9],fold change (FC) [11],fold change (FC) [12],fold change (FC) [13],fold change (FC) [15],fold change (FC) [16],fold change (FC) [17],other results
Active,141,40,70,0.9,1.6,70,Active,22.2,,,Cc1cc(C)c(-c2cc(NC(=O)CSCC(=O)Nc3ccc4ccccc4c3)n(-c3ccccc3)n2)cc1C,303,8.4,1060,4.1,14,11,4.2,46,
Active,,63,74,1,1.3,78,Not Active,22.9,Not Active,Not Active,Cc1cc(C)c(-c2cc(NC(=O)CSCC(=O)NC34CC5CC(CC(C5)C3)C4)n(-c3ccccc3)n2)cc1C,101,2.8,163,2.7,9.2,1.6,1.8,19,Activity at 0.5 h [19]: 41%
Active,116,54,76,1.2,1.6,,Not Active,21.6,Not Active,Not Active,Cc1cc(C)c(-c2cc(NC(=O)CSCC(=O)NC(c3ccccc3)c3ccccc3)n(-c3ccccc3)n2)cc1C,133,3.7,193,3.9,13,1.9,3.5,38,Activity at 0.5 h [21]: 148%
